Data reported in ChEMBL document CHEMBL1148836, “3-Substituted-(5-arylfuran-2-ylcarbonyl)guanidines as NHE-1 inhibitors” (Bioorg Med Chem Lett, 2007).

Key:
[1] = target: Sodium/hydrogen exchanger 1 (Homo sapiens, UniProt P19634); assay: Inhibition of human NHE1 expressed in PS120 cells; assay type: cell-based
In short: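 PS120 variant cells selectively expressing human NHE-1. Inhibition measured as the effect on sodium-dependent pH recovery after imposed intracellular acidosis. IC50 values are means of three experiments.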

Heart [2] = assay: Cardioprotective effect against ischemia reperfusion injury in rat heart assessed as recovery of rate pressure product at 10 uM; assay type: functional
In short: (§1)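 Isolated rat heart ischemia/reperfusion model. Hearts exposed to 10 µM compound for 10 min before ischemia. Read-outs are recovery of contractile function as rate-pressure product (% RPP) and left ventricular end-diastolic pressure (mmHg), each compared with a vehicle group. Values are means, n = 3 or higher.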

Heart [3] = assay: Cardioprotective effect against ischemia reperfusion injury in rat heart assessed as left ventricular end diastolic pressure at 10 uM; assay type: functional; in short: as §1
Rattus norvegicus = assay: Cardioprotective effect against ischemia reperfusion injury in rat myocardial infarction model assessed as ratio of infarction size to area at risk at 0.1 mg/kg, iv; assay type: functional, Myocardium
In short: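 Rat myocardial infarction model. Animals stabilized 20 min after left thoracotomy, then 45 min coronary artery occlusion and 90 min reperfusion. Compound given at 0.1 mg/kg as bolus intravenous injection 5 min before ischemia onset. Infarct size measured as a ratio to area at risk (IS/AAR, %), compared with vehicle. Means, n = 3 or higher.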

Sodium/hydrogen exchanger 1, sequence (P19634 whole entry): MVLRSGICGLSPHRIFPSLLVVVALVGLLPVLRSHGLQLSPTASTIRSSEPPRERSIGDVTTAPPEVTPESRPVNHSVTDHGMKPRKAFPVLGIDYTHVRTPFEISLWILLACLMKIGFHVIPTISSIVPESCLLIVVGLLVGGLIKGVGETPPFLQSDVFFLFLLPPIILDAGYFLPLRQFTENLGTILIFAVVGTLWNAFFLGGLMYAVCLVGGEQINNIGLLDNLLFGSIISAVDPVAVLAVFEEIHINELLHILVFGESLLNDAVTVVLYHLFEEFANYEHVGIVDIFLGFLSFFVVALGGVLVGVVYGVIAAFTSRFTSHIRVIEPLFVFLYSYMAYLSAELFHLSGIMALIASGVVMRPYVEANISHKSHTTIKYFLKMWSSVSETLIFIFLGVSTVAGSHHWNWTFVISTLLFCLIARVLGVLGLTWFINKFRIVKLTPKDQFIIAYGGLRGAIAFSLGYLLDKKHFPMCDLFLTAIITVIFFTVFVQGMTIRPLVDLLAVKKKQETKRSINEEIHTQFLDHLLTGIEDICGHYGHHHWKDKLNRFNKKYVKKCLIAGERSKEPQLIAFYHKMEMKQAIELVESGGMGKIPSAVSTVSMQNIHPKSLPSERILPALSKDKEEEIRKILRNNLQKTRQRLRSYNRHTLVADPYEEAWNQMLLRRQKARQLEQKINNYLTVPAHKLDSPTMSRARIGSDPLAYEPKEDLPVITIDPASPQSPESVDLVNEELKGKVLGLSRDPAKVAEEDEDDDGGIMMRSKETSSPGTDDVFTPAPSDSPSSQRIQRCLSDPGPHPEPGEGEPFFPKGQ

Row | Structure (SMILES) | IC50 [1] [nM] | Activity (Heart [2]) [%] | Activity (Heart [3]) [mmHg] | Activity (Rattus norvegicus) [%]
1 | N=C(N)NC(=O)c1oc(-c2cccc(Cl)c2)cc1-n1cccc1 | 3000 |  |  | 
2 | Cc1cccc(-c2cc(N)c(C(=O)NC(=N)N)o2)c1 | 770 |  |  | 
3 | CC(=O)N(C)c1cc(-c2ccccc2)oc1C(=O)NC(=N)N | > 30000 |  |  | 
4 | NC(N)=NC(=O)c1oc(-c2cccc(Cl)c2)cc1N | 150 | 33 | 27 | 53
5 | COc1ccc(Cl)cc1-c1cc(N(C)C(C)=O)c(C(=O)NC(=N)N)o1 | 33000 |  |  | 
6 | COc1ccc(F)cc1-c1cc(N)c(C(=O)NC(=N)N)o1 | 120 |  |  | 
7 | Cc1cc(-c2cc(F)ccc2F)oc1C(=O)N=C(N)N | 130 |  |  | 
8 | Cc1ccc(C)c(-c2cc(N)c(C(=O)NC(=N)N)o2)c1 | 72 |  |  | 
9 | CN(C)c1cc(-c2cccc(Cl)c2)oc1C(=O)N=C(N)N | 120 |  |  | 
10 | N=C(N)NC(=O)c1oc(-c2cccc(Cl)c2)cc1N1CCCC1 | 5100 |  |  | 
11 | N=C(N)NC(=O)c1oc(-c2cc(F)ccc2F)cc1N | 410 |  |  | 
12 | NC(N)=NC(=O)c1oc(-c2cc(Cl)ccc2Cl)cc1N1CCCC1 | 480 |  |  | 
13 | NC(N)=NC(=O)c1oc(-c2cc(Cl)ccc2Cl)cc1N1CCCCC1 | 480 |  |  | 
14 | Cc1cc(-c2cccc(Cl)c2)oc1C(=O)NC(=N)N | 24 |  |  | 
15 | CNc1cc(-c2ccccc2)oc1C(=O)N=C(N)N | 820 |  |  | 
16 | Cc1cc(-c2cc(Cl)ccc2Cl)oc1C(=O)NC(=N)N | 16 |  |  | 
17 | N=C(N)NC(=O)c1oc(-c2ccccc2)cc1N | 2300 |  |  | 
18 | CC(=O)Nc1cc(-c2cccc(Cl)c2)oc1C(=O)NC(=N)N | 14000 |  |  | 
19 | CC(C)c1ccc(C(=O)N=C(N)N)cc1S(C)(=O)=O [CARIPORIDE] |  | 48 | 24 | 41

Further lines, with some results ahead:

Row | IC50 [1] [nM] | Structure (SMILES) | Activity (Heart [2]) [%] | Activity (Heart [3]) [mmHg] | Activity (Rattus norvegicus) [%]
20 | 1200 | NC(N)=NC(=O)c1oc(-c2ccccc2F)cc1N | 62 | 20 | 
21 | 150 | COc1ccccc1-c1cc(N)c(C(=O)N=C(N)N)o1 | 30 | 31 | 55
22 | > 30000 | CC(=O)N(C)c1cc(-c2cc(Cl)ccc2Cl)oc1C(=O)N=C(N)N |  |  | 
23 | 10 | COc1ccc(Cl)cc1-c1cc(C)c(C(=O)N=C(N)N)o1 | 0.3 | 34 | 
24 | 15 | COc1ccc(Cl)cc1-c1cc(N)c(C(=O)N=C(N)N)o1 | 27 | 29 | 
25 | 230 | CCc1cc(-c2cccc(Cl)c2)oc1C(=O)NC(=N)N |  |  | 
26 | 5600 | COc1ccc(Cl)cc1-c1cc(-c2ccccc2)c(C(=O)NC(=N)N)o1 |  |  | 
27 | 14000 | CC(=O)Nc1cc(-c2ccccc2)oc1C(=O)N=C(N)N |  |  | 
28 | 6200 | CC(=O)Nc1cc(-c2cc(Cl)ccc2Cl)oc1C(=O)N=C(N)N |  |  | 
29 | 4500 | COc1ccc(Cl)cc1-c1cc(NC(C)=O)c(C(=O)N=C(N)N)o1 |  |  | 
30 | 96 | CNc1cc(-c2cc(Cl)ccc2Cl)oc1C(=O)N=C(N)N |  |  | 
31 | 16000 | NC(N)=NC(=O)c1oc(-c2cccc(Cl)c2)cc1N1CCCCC1 |  |  | 
32 | 8 | N=C(N)NC(=O)c1oc(-c2cc(Cl)ccc2Cl)cc1N |  |  | 
33 | > 30000 | CC(=O)N(C)c1cc(-c2cccc(Cl)c2)oc1C(=O)NC(=N)N |  |  | 
34 | 120 | CN(C)c1cc(-c2ccccc2)oc1C(=O)N=C(N)N |  |  | 
35 | 9 | CN(C)c1cc(-c2cc(Cl)ccc2Cl)oc1C(=O)NC(=N)N |  |  | 
36 | 12 | COc1ccc(Cl)cc1-c1cc(N(C)C)c(C(=O)N=C(N)N)o1 | 6.4 | 40 | 
37 | 820 | CNc1cc(-c2cccc(Cl)c2)oc1C(=O)N=C(N)N |  |  | 
38 | 240 | Cc1ccccc1-c1cc(N)c(C(=O)N=C(N)N)o1 | 30 | 28 | 47
39 | 680 | NC(N)=NC(=O)c1oc(-c2cccc(F)c2)cc1N | 49 | 25 | 
